# From ChEMBL document CHEMBL2021807, “The conversion of oridonin to spirolactone-type or enmein-type diterpenoid: synthesis and biological evaluation of ent-6,7-seco-oridonin derivatives as novel potential anticancer agents” (Eur J Med Chem, 2012)
# Experiments:
# K562 = experiment: Cytotoxicity against human K562 cells after 72 hrs by MTT assay; type: functional, cell-based; conditions: K562, 72 h
# Outline: (§1)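 MTT assay. Log-phase cells were seeded at 5×10^4 cells/ml and treated in four replicates at 0.39–100 μg/ml, 37 °C, 5% CO2. At 72 h, MTT (5 mg/ml solution) was added for 4 h, then DMSO, and OD read at 490 nm. Negative reference was 0.1% DMSO; Taxol at 10 μg/ml served as positive reference. IC50 in μM, mean of three experiments.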
# [1] = Cytotoxicity against human CaEs17 cells after 72 hrs by MTT assay; type: functional, cell-based; conditions: CaEs17, 72 h; outline: as §1
# Bel-7402 = experiment: Cytotoxicity against human Bel7402 cells after 72 hrs by MTT assay; type: functional, cell-based; conditions: Bel-7402, 72 h; outline: as §1
# MGC-803 [2] = experiment: Cytotoxicity against human MGC803 cells after 72 hrs by MTT assay; type: functional, cell-based; conditions: MGC-803, 72 h; outline: as §1
# MCF7 = experiment: Cytotoxicity against human MCF7 cells after 72 hrs by MTT assay; type: functional, cell-based; conditions: MCF7, 72 h; outline: as §1
# HeLa = experiment: Cytotoxicity against human HeLa cells after 72 hrs by MTT assay; type: functional, cell-based; outline: as §1
# A549 = experiment: Cytotoxicity against human A549 cells after 72 hrs by MTT assay; type: functional, cell-based; conditions: A549, 72 h; outline: as §1
# HepG2 = experiment: Cytotoxicity against human HepG2 cells; type: functional, cell-based
# MGC-803 [3] = experiment: Antitumor activity against human MGC803 cells xenografted in ICR mouse assessed as inhibition of tumor growth at 10 mg/kg, ip qd for 25 consecutive days dosed 7 days post tumor cells transplantation relative to untreated control; type: functional; conditions: MGC-803, ip, 168 h, read-out: INH, route intraperitoneal
# Outline: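 MGC-803 gastric cancer tumors in mice, 8 per group. Intraperitoneal dosing at 10 mg/kg in 1% DMSO/2% poloxamer/97% saline, started 7 d after tumor transplantation and given once daily for 25 consecutive days. The negative control received 0.9% saline ip. At the end, mice were killed and weighed and tumors excised and weighed. Inhibition (%) = (1 − mean treated tumor weight/mean control tumor weight) × 100.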
# MGC-803 [4] = experiment: Antitumor activity against human MGC803 cells xenografted in ICR mouse assessed as inhibition of tumor growth at 10 mg/kg, iv qd for 25 consecutive days dosed 7 days post tumor cells transplantation relative to untreated control; type: functional; conditions: MGC-803, 168 h
# Outline: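 MGC-803 gastric cancer tumors in mice, 8 per group. Intravenous dosing at 10 mg/kg in 1% DMSO/2% poloxamer/97% saline, started 7 d after tumor transplantation and given once daily for 25 consecutive days. The control group received 0.9% saline ip. Tumors were excised and weighed at the end. Inhibition (%) = (1 − mean treated tumor weight/mean control tumor weight) × 100.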
Structure (SMILES),IC50 (K562) [µM],IC50 [1] [µM],IC50 (Bel-7402) [µM],IC50 (MGC-803 [2]) [µM],IC50 (MCF7) [µM],IC50 (HeLa) [µM],IC50 (A549) [µM],IC50 (HepG2) [µM],inhibition in vivo at 10 mg/kg (MGC-803 [3]) [%],inhibition in vivo at 10 mg/kg (MGC-803 [4]) [%]
C=C1C(=O)[C@]23C[C@H]1CC[C@H]2[C@@]1(CCCC(C)(C)[C@H]1CO)COC3=O [SCULPONEATIN N],0.21,–,–,–,–,–,–,–,–,–
C=C1C(=O)[C@@]23C(=O)OC[C@]4(C(=O)CCC(C)(C)[C@H]4C=O)[C@@H]2CC[C@@H]1[C@H]3OC(=O)c1ccccc1F,2.86,8.55,3.95,3.94,–,–,–,–,–,–
C=C1C(=O)[C@@]23C(=O)OC[C@]4(C(=O)CCC(C)(C)[C@H]4C=O)[C@@H]2CC[C@@H]1[C@H]3OC(C)=O,1.39,1.35,1.73,1.66,–,–,–,–,–,–
C=C1C(=O)[C@@]23C(=O)OC[C@]4(C(=O)CCC(C)(C)[C@H]4C=O)[C@@H]2CC[C@@H]1[C@H]3OC(=O)c1ccc(C)cc1,1.27,1.05,1.54,2.24,–,–,–,–,–,–
C=C1C(=O)[C@@]23C(=O)OC[C@]4(C(=O)CCC(C)(C)[C@H]4C=O)[C@@H]2CC[C@@H]1[C@H]3OC(=O)c1ccc(C(F)(F)F)cc1,2.82,8.96,3.99,4.93,–,–,–,–,–,–
C=C1C(=O)[C@@]23C(=O)OC[C@]4(C(=O)CCC(C)(C)[C@H]4C=O)[C@@H]2CC[C@@H]1[C@H]3OC(=O)c1ccc([N+](=O)[O-])cc1,1.33,2.68,3.3,3.33,–,–,–,–,–,–
C=C1C(=O)[C@@]23C(=O)O[C@H]4CCC(C)(C)[C@H]5[C@H](O)OC[C@@]45[C@@H]2CC[C@@H]1[C@H]3O,8.11,30.8,33,–,68.2,60.7,50.9,–,–,–
C=C1C(=O)[C@@]23C(=O)OC[C@]4(C(=O)CCC(C)(C)[C@H]4C=O)[C@@H]2CC[C@@H]1[C@H]3OC(=O)c1ccccc1,1.48,1.71,1.85,1.92,–,–,–,–,–,–
C=C1C(=O)[C@]23C[C@H]1C[C@H](O)[C@H]2[C@@]12CO[C@@H](O)[C@@H]1C(C)(C)CC[C@@H]2OC3=O [EPINODOSIN],–,–,–,–,–,–,–,0.45,–,–
C=C1C(=O)[C@@]23C(=O)OC[C@]4(C(=O)CCC(C)(C)[C@H]4C=O)[C@@H]2CC[C@@H]1[C@H]3OC(=O)c1ccc(OC)cc1,1.65,2.98,2.8,1.87,–,–,–,–,–,–
C=C1C(=O)[C@@]23C(=O)OC[C@]4(C(=O)CCC(C)(C)[C@H]4C=O)[C@@H]2CC[C@@H]1[C@H]3O,2.18,5.85,5.03,–,24,4.63,4.58,–,31.4,–
C=C1C(=O)[C@@]23C(=O)OC[C@]4(C(=O)CCC(C)(C)[C@H]4C=O)[C@@H]2CC[C@@H]1[C@H]3OC(=O)c1ccc(Cl)cc1,1.38,2.55,3.84,3.12,–,–,–,–,–,–
C=C1C(=O)[C@@]23C(=O)O[C@H]4CCC(C)(C)[C@H]5C(=O)OC[C@@]45[C@@H]2CC[C@@H]1[C@H]3O,2.64,23.7,16,–,20.3,39.7,43.1,–,–,–
C=C1C(=O)[C@@]23C(=O)OC[C@]4(C(=O)CCC(C)(C)[C@H]4C=O)[C@@H]2CC[C@@H]1[C@H]3OC(=O)c1ccc(F)cc1,2.7,8.31,3.75,3.96,–,–,–,–,–,–
C=C1C(=O)[C@]23[C@H](O)[C@H]1CC[C@H]2[C@@]12CO[C@]3(O)[C@@H](O)[C@@H]1C(C)(C)CC[C@@H]2O [ORIDONIN],4.76,11,7.48,5.69,14.6,32.7,26.2,–,26.3,–
C=C1C(=O)[C@@]23C(=O)OC[C@]4(C(=O)CCC(C)(C)[C@H]4C=O)[C@@H]2CC[C@@H]1[C@H]3OC(=O)c1ccccc1Cl,1.22,2.01,2.89,2.66,–,–,–,–,–,–
CC(=O)O[C@H]1C(=O)[C@@]2(C)[C@H]([C@H](OC(=O)c3ccccc3)[C@]3(O)C[C@H](OC(=O)[C@H](O)[C@@H](NC(=O)c4ccccc4)c4ccccc4)C(C)=C1C3(C)C)[C@]1(OC(C)=O)CO[C@@H]1C[C@@H]2O [PACLITAXEL],0.41,0.43,1.89,0.85,–,–,–,–,–,66.6
C=C1C(=O)[C@@]23C(=O)OC[C@]4(C(=O)CCC(C)(C)[C@H]4C=O)[C@@H]2CC[C@@H]1[C@H]3OC(=O)CC,1.31,1.4,1.65,1.78,–,–,–,–,–,–
C=C1C(=O)[C@@]23C(=O)OC[C@]4([C@@H](OC(C)=O)CCC(C)(C)[C@H]4C=O)[C@@H]2CC[C@@H]1[C@H]3O,9.56,72.5,75.4,–,76.7,79.4,26,–,–,–
